Measurements taken from article PMC4303305 (Biochemistry, 2014).
Read-outs that look alike come from different tables or passages of the source.

Assays:
[1] = Size-exclusion FPLC retention of nitrophorins, mutants and ligand complexes; assay type: physicochemical, Rhodnius prolixus; conditions: under any conditions / at any pH
Summary of the method: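 Analytical run on Superdex75 at 4 °C in 100 mM sodium acetate, NaCl added to 220 mM total ionic strength. Protein at 1 mM was run at pH 5.0, 5.25, 5.5 and 5.75. Separately, protein from 1 to 0.025 mM was run at pH 5.0. Elution position compared with molecular weight standards.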

[2] = cited from earlier work
[3] = Stopped-flow kinetics of release of NO from the nitrophorins; assay type: binding, Rhodnius prolixus
Summary of the method: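 Stopped-flow measurement of NO release from NO-bound nitrophorins with native or M0-bearing N-termini. Dissociation Kd obtained at pH 5.0 and 7.5 in dilute solution, 5–10 μM protein in 100 mM sodium phosphate buffer.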

| Substance | dimer formation [1] | NO Kd (NO dissociation) ([2]; column pH 7.5, measured at pH 8.0 rather than pH 7.5 (footnote a)) | NO Kd (NO dissociation) ([2]; pH 5.0, ref 17) [s^–1] | NO Kd (NO dissociation) ([2]; pH 5.0, ref 29) [s^–1] | NO Kd (NO dissociation) ([2]; pH 7.5) [s^–1] | factor by which having M0 present increased the Kd for the loss of NO ([3]; pH 5.0) | factor by which having M0 present increased the Kd for the loss of NO ([3]; pH 7.5) |
| --- | --- | --- | --- | --- | --- | --- | --- |
| (M0)NP2: recombinant NP2 retaining M0 (N-terminus MDCST...) | do not form dimers | 0.12 ± 0.01 ^a s^–1 | 0.05 ± 0.01 | 0.049 ± 0.002 | 0.161 ± 0.005 | – | – |
| NP2: nitrophorin 2 of Rhodnius prolixus; in b68 named without construct | – | – | – | – | – | 1.6 | 1.7 |
| NP2(D1A): D1A mutant of NP2, no M0 present | – | – | – | 0.015 ± 0.005 | 0.089 ± 0.002 | – | – |
